# Measurements: ChEMBL document CHEMBL1124770, “Synthesis and pharmacological evaluation of amino, azido, and nitrogen mustard analogues of 10-substituted cannabidiol and 11- or 12-substituted delta 8-tetrahydrocannabinol” (1990)
# Tests used:
# Type in all cases: functional
# [1] = system: Mus musculus; test: Evaluated for catalepsy activity in mice and percentage immobility was determined at a concentration of 100 mg/Kg.
# In short: (§1)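 Mice, single tail-vein injection (0.1 mL/10 g) in ethanol/emulphor/saline (1:1:18). Catalepsy scored by ring test as % immobility, per previously reported methods. Vehicle and Δ9-THC positive-control groups run in each daily experiment. Mean ± SEM; ANOVA with Dunnett's t test versus control, p < 0.05 two-tailed.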
# [2] = system: Mus musculus; test: Evaluated for hypothermic activity in mice at a dose of 0 mg/Kg.
# In short: (§2)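 Mice dosed by tail-vein injection (0.1 mL/10 g) in ethanol/emulphor/saline (1:1:18). Body temperature change (°C) measured by previously reported methods. Vehicle and Δ9-THC positive controls run each day. Mean ± SEM; ANOVA with Dunnett's t test versus control, p < 0.05 two-tailed.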
# [3] = system: Mus musculus; test: Evaluated for catalepsy activity in mice and percentage immobility was determined at a concentration of 0 mg/Kg.; in short: as §1
# [4] = system: Mus musculus; test: Tail-flick latency was determined at a concentration of 0 mg/Kg.
# In short: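 Antinociception in mice by tail-flick latency (s), per previously reported methods, after tail-vein injection (0.1 mL/10 g) in ethanol/emulphor/saline (1:1:18). Vehicle and Δ9-THC controls run daily. Mean ± SEM; ANOVA with Dunnett's t test, p < 0.05 two-tailed.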
# [5] = system: Mus musculus; test: Evaluated for reduction in spontaneous locomotor activity in mice at a dose of 100 mg/Kg
# In short: (§3)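 Tail-vein injection in mice (0.1 mL/10 g; ethanol/emulphor/saline 1:1:18). Spontaneous locomotor activity counted as counts/10 min, per previously reported methods. Daily vehicle and Δ9-THC positive controls. Mean ± SEM; ANOVA with Dunnett's t test, p < 0.05 two-tailed.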
# [6] = system: Mus musculus; test: Evaluated for reduction in spontaneous locomotor activity in mice, at a dose of 0 mg/Kg; in short: as §3
# [7] = system: Mus musculus; test: Tail-flick latency was determined at a concentration of 100 mg/Kg.
# In short: (§4)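 Mice, drug suspended in ethanol/emulphor/saline (1:1:18) and given by tail-vein injection (0.1 mL/10 g). Antinociception measured as tail-flick latency (s). Vehicle and Δ9-THC positive controls run in each daily experiment. Data given as mean ± SEM. ANOVA with Dunnett's t test against control, p < 0.05 (two-tailed).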
# [8] = system: Mus musculus; test: Evaluated for hypothermic activity in mice at a dose of 100 mg/Kg.; in short: as §2
# [9] = system: Mus musculus; test: Evaluated for reduction in spontaneous locomotor activity in mice at a dose of 50 mg/Kg; in short: as §3
# [10] = system: Mus musculus; test: Evaluated for catalepsy activity in mice and percentage immobility was determined at a concentration of 50 mg/Kg.; in short: as §1
# [11] = system: Mus musculus; test: Evaluated for hypothermic activity in mice at a dose of 50 mg/Kg.; in short: as §2
# [12] = system: Mus musculus; test: Tail-flick latency was determined at a concentration of 50 mg/Kg.; in short: as §4
# [13] = system: Mus musculus; test: Evaluated for reduction in spontaneous locomotor activity in mice at a dose of 10 mg/Kg; in short: as §3
# [14] = system: Mus musculus; test: Tail-flick latency was determined at a concentration of 10 mg/Kg.; in short: as §4
# [15] = system: Mus musculus; test: Evaluated for hypothermic activity in mice at a dose of 10 mg/Kg.; in short: as §2
# [16] = system: Mus musculus; test: Evaluated for hypothermic activity in mice at a dose of 3 mg/kg.; in short: as §2
# [17] = system: Mus musculus; test: Evaluated for reduction in spontaneous locomotor activity in mice at a dose of 3 mg/Kg; in short: as §3
# [18] = system: Mus musculus; test: Evaluated for catalepsy activity in mice and percentage immobility was determined at a concentration of 3 mg/kg.; in short: as §1
# [19] = system: Mus musculus; test: Tail-flick latency was determined at a concentration of 3 mg/kg.; in short: as §4
Compound,Immobility [1],Temperature [2],Immobility [3],Tail flick latency [4],Spont activity [5],Spont activity [6],Tail flick latency [7],Temperature [8],Spont activity [9],Immobility [10],Temperature [11],Tail flick latency [12],Spont activity [13],Tail flick latency [14],Temperature [15],Temperature [16],Spont activity [17],Immobility [18],Tail flick latency [19]
C=C(C)[C@@H]1CCC(C)=CC1c1c(O)cc(O)cc1CCCCC (stereo not given in full),<30%,-1.4 °C,4%,0.2 s,57 Counts 10min-1,45 Counts 10min-1,0.8 s,-3.5 °C,,,,,,,,,,,
CCCCCc1cc(OC(C)=O)c2c(c1)OC(C)(C)[C@@H]1CC=C(CN(CCCl)CCCl)CC21.Cl (stereo not given in full),,-1.8 °C,4%,0.5 s,,51 Counts 10min-1,,,26 Counts 10min-1,<31%,<-3.3 °C,0.6 s,,,,,,,
CCCCCc1cc(O)c2c(c1)OC(C)(C)[C@@H]1CC=C(CNCC)CC21.Cl (stereo not given in full),,-1.8 °C,,0.5 s,,49 Counts 10min-1,,,,,,,54 Counts 10min-1,<2.6 s,<-3.8 °C,,,,
C=C(CNCC)[C@@H]1CCC(C)=CC1c1c(O)cc(CCCCC)cc1O (stereo not given in full),,-0.8 °C,4%,0.6 s,,53 Counts 10min-1,,,,,,,,,,<-2.1 °C,<27 Counts 10min-1,7%,1 s
